Legend:
[1] = biological target: T1, B2 bradykinin receptor (Homo sapiens, UniProt P30411); assay: Antagonist activity at human bradykinin B2 receptor expressed in dhfr-deficient CHO cells assessed as inhibition of bradykinin-induced inositol monophosphate accumulation preincubated for 15 mins prior bradykinin induction measured after 40 mins by liquid scintillation spectrometry; format: functional, cell-based; details: read-out: pA2 (converted)
T1 sequence (P30411 whole entry): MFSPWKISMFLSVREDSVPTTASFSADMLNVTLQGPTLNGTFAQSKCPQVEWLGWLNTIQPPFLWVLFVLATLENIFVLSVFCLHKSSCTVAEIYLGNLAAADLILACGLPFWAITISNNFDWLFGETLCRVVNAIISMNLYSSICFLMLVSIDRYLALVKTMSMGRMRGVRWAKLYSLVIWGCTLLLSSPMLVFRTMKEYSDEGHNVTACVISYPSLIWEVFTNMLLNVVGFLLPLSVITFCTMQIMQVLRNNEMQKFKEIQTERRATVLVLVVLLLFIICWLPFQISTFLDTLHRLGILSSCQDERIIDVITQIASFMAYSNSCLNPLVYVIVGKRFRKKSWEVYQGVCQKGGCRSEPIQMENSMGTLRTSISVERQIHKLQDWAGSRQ
Method in brief: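 CHOdhfr-/hB2R cells (1.8×10^5/well) plated overnight at 37 °C, labelled 24 h with myo-[3H]inositol (1 uCi/well). Antagonist pre-incubation 15 min, then BK 1×10^-11 to 1×10^-5 M for 40 min at 37 °C in Hepes pH 7.4 buffer with 25 mM LiCl. IP1 radioactivity by liquid scintillation. Agonist curves fitted for EC50; pA2 = log(CR−1) − log[antagonist].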

[2] = biological target: T2, B1 bradykinin receptor (Homo sapiens, UniProt P46663); assay: Displacement of [3H][desArg9]Lys-Bradykinin from human bradykinin B1 receptor expressed in CHO cells; format: cell-based
T2 sequence (P46663 whole entry): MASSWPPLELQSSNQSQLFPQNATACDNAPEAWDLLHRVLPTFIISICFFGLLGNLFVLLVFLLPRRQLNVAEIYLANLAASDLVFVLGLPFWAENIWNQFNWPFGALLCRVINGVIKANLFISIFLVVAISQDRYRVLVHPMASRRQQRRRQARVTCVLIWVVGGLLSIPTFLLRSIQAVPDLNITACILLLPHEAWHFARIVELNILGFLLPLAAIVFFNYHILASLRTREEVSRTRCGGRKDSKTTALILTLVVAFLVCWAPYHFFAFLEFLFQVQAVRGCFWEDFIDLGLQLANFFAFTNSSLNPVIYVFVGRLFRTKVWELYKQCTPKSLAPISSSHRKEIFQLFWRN

[3] = biological target: T1, B2 bradykinin receptor; assay: Displacement of [3H]-Bradykinin from human bradykinin B2 receptor expressed in CHO cells membrane after 60 mins by scintillation counting; format: cell membranes
[4] = biological target: T3, B2 bradykinin receptor (Homo sapiens) (UniProt P30411); assay: (§1) Reversible antagonist activity at human bradykinin B2 receptor expressed in dhfr-deficient CHO cells assessed as inhibition of bradykinin-induced inositol monophosphate accumulation at 3 uM preincubated for 15 mins prior bradykinin induction measured after 15 mins washout by liquid scintillation spectrometry; format: functional, cell-based
T3 sequence (whole entry): T1 sequence (P30411 whole entry)
Method in brief: (§2)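 Washout in the IP accumulation assay in CHO/hB2R cells: antagonist (3 µM or 100 nM) pre-incubated 15 min, with medium then fully replaced every 15 min in washed cells. BK (2 nM) added and the reaction stopped after one hour; IP formed quantified. Expressed as % inhibition of time-matched BK responses in vehicle-pre-incubated cells.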

[5] = biological target: T3, B2 bradykinin receptor (Homo sapiens); assay: as §1, with “after 45” for “after 15”; format: functional, cell-based; method in brief: as §2
[6] = biological target: T3, B2 bradykinin receptor (Homo sapiens); assay: as §1, with “after 30” for “after 15”; format: functional, cell-based; method in brief: as §2

SMILES | Kb [1] | Ki [2] | Ki [3] | inhibition [4] | inhibition [5] | inhibition [6]
Cc1cc(C)c2cccc(OCc3c(Cl)ccc(S(=O)(=O)NC4(C(=O)N5CCN(C(=O)[C@@H](N)CCCC[N+](C)(C)C)CC5)CCOCC4)c3Cl)c2n1 | 0.398 nM | > 10000 nM | 0.251 nM | – | – | –
Cc1cc(C)c2cccc(OCc3c(Cl)ccc(S(=O)(=O)NC4(C(=O)N5CCN(CCCCCC[N+](C)(C)C)CC5)CCOCC4)c3Cl)c2n1 | 0.794 nM | > 10000 nM | 0.0631 nM | – | – | –
Cc1cc(C)c2cccc(OCc3c(Cl)ccc(S(=O)(=O)NC4(C(=O)N5CCC(CCCC[N+](C)(C)C)CC5)CCOCC4)c3Cl)c2n1 | 3.98 nM | > 10000 nM | 0.631 nM | 23% | -0% | 6%
Cc1cc(C)c2cccc(OCc3c(Cl)ccc(S(=O)(=O)NC4(C(=O)N5CCN(CCC[N+](C)(C)C)CC5)CCOCC4)c3Cl)c2n1 | – | > 10000 nM | 0.316 nM | – | – | –
Cc1cc(C)c2cccc(OCc3c(Cl)ccc(S(=O)(=O)NC4(C(=O)N5CCN(C(=O)CCC[N+](C)(C)C)CC5)CCOCC4)c3Cl)c2n1 | 0.794 nM | > 10000 nM | 0.126 nM | – | – | –
Cc1cc(C)c2cccc(OCc3c(Cl)ccc(S(=O)(=O)NC4(C(=O)N5CC[N+](C)(CCC[N+](C)(C)C)CC5)CCOCC4)c3Cl)c2n1 | 1 nM | > 10000 nM | 0.1 nM | – | – | –
Cc1cc(C)c2cccc(OCc3c(Cl)ccc(S(=O)(=O)NC4(C(=O)N5CCC(CNCCCC[N+](C)(C)C)CC5)CCOCC4)c3Cl)c2n1 | 2.51 nM | > 10000 nM | 0.0501 nM | – | – | –
Cc1cc(C)c2cccc(OCc3c(Cl)ccc(S(=O)(=O)NC4(C(=O)N5CC[N+]6(CCN(C)CC6)CC5)CCOCC4)c3Cl)c2n1 | 1.58 nM | > 10000 nM | 1 nM | – | – | –
Cc1cc(C)c2cccc(OCc3c(Cl)ccc(S(=O)(=O)NC4(C(=O)N5CCC(CNCC[N+](C)(C)C)CC5)CCOCC4)c3Cl)c2n1 | 2.51 nM | > 10000 nM | 0.2 nM | – | – | –
Cc1cc(C)c2cccc(OCc3c(Cl)ccc(S(=O)(=O)NC4(C(=O)N5CCN(C(=O)[C@@H](N)CCCCN)CC5)CCOCC4)c3Cl)c2n1 | 0.398 nM | > 10000 nM | 0.1 nM | – | – | –
Cc1cc(C)c2cccc(OCc3c(Cl)ccc(S(=O)(=O)NC4(C(=O)N5CC[N+](C)(CCCC[N+](C)(C)C)CC5)CCOCC4)c3Cl)c2n1 | 2 nM | > 10000 nM | 0.0794 nM | – | – | –
Cc1cc(C)c2cccc(OCc3c(Cl)ccc(S(=O)(=O)NC4(C(=O)N5CCN(C(=O)C[N+](C)(C)C)CC5)CCOCC4)c3Cl)c2n1 | 0.794 nM | > 10000 nM | 0.0794 nM | – | – | –
Cc1cc(C)c2cccc(OCc3c(Cl)ccc(S(=O)(=O)NC4(C(=O)N5CCN(C(=O)[C@@H](N)CCCCNC(=N)N)CC5)CCOCC4)c3Cl)c2n1 | – | > 10000 nM | 0.0631 nM | – | – | –
Cc1cc(C)c2cccc(OCc3c(Cl)ccc(S(=O)(=O)NC4(C(=O)N5CCN(C(=O)[C@@H](N)CCCCN(C)C)CC5)CCOCC4)c3Cl)c2n1 | – | > 10000 nM | 0.0631 nM | – | – | –
Cc1cc(C)c2cccc(OCc3c(Cl)ccc(S(=O)(=O)NC4(C(=O)N5CC[N+](C)(CCCCC[N+](C)(C)C)CC5)CCOCC4)c3Cl)c2n1 | 2.51 nM | > 10000 nM | 0.0501 nM | – | – | –
Cc1cc(C)c2cccc(OCc3c(Cl)ccc(S(=O)(=O)NC4(C(=O)N5CCC(CNCCC[N+](C)(C)C)CC5)CCOCC4)c3Cl)c2n1 | 2.51 nM | > 10000 nM | 0.158 nM | – | – | –
Cc1cc(C)c2cccc(OCc3c(Cl)ccc(S(=O)(=O)NC4(C(=O)N5CC[N+](C)(CC[N+](C)(C)C)CC5)CCOCC4)c3Cl)c2n1 | 3.16 nM | > 10000 nM | 0.251 nM | – | – | –
